Results published in ChEMBL document CHEMBL2029265, “2-(Pyrrolidin-1-yl)ethyl-3,4-dihydroisoquinolin-1(2H)-one derivatives as potent and selective histamine-3 receptor antagonists” (J Med Chem, 2012).

What was measured:
[1] = Half life in cynomolgus monkey liver microsomes at 1 uM after 30 mins in presence of NADPH and UDPGA; format: ADME, Macaca fascicularis, Microsome
Procedure, shortened: (§1)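 Liver microsomes from rat, dog, monkey and human were incubated with phase I + II cofactors (NADPH + UDPGA). Half-life was measured in minutes.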

[2] = molecular target: T1, Cytochrome P450 3A4 (Homo sapiens, UniProt P08684); test: Inhibition of CYP3A4 in human liver microsomes up to 100 uM; format: ADME, Microsome
T1 sequence (P08684 whole entry): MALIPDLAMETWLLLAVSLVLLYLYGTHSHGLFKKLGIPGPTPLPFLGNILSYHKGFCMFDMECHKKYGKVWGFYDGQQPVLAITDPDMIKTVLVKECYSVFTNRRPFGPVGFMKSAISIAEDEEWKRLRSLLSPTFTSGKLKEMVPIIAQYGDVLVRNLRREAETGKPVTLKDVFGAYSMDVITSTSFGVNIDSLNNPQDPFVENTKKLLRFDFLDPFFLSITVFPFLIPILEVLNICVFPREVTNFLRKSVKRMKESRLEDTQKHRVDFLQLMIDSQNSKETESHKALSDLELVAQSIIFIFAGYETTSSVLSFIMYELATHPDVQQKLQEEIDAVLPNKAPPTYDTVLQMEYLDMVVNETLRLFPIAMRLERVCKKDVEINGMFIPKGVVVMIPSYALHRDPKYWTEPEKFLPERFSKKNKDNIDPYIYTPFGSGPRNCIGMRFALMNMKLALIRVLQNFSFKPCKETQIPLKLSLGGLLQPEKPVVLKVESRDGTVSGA
Procedure, shortened: (§2)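 Human liver microsomes were incubated with test article at varying concentrations up to 100 μM. Activities measured were CYP1A2, 2A6, 2B6, 2C8, 2C9, 2C19 and 2D6, plus CYP3A4 via midazolam 1′-hydroxylation and via testosterone 6β-hydroxylation.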

[3] = molecular target: Histamine H2 receptor (Homo sapiens, UniProt P25021); test: Binding affinity to H2 receptor
Sequence of Histamine H2 receptor (P25021 whole entry): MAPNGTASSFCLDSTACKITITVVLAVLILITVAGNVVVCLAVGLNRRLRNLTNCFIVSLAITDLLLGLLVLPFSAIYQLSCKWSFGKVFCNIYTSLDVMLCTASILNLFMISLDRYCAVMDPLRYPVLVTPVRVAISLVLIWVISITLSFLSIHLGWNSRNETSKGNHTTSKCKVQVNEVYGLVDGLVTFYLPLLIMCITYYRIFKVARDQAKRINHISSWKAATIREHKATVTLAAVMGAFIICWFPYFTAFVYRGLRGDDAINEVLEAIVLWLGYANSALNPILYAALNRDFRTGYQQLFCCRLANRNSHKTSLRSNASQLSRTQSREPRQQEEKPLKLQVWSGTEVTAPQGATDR

[4] = Ratio of Brain AUC (0 to infinity) to plasma AUC (0 to infinity) in rat at 10 mg/kg, po; format: ADME, organism-based; set-up: dose 10 mg/kg, route oral; details: read-out: BPR
Procedure, shortened: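 Rats dosed orally at 10 mg/kg; brain and plasma AUC0→∞ measured, ratio taken as brain/plasma. Oral vehicle 2% Tween/0.5% methyl cellulose in water.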

[5] = molecular target: Cytochrome P450 2C8 (Homo sapiens, UniProt P10632); test: Inhibition of CYP2C8 in human liver microsomes up to 100 uM; format: ADME, Microsome; procedure, shortened: as §2
[6] = Fraction unbound in rat plasma; format: ADME, cell-free
Procedure, shortened: (§3)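 Free fraction in human and rat plasma was determined by ultrafiltration.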

[7] = tested on: Liver; test: Metabolic stability in beagle dog liver microsomes assessed as GSH adduct formation at 1 uM after 30 mins in presence of NADPH and UDPGA; format: ADME, Canis lupus familiaris, Microsome; details: 0.5 h
Procedure, shortened: (§4)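 Incubations used liver microsomes with NADPH + UDPGA. Glutathione adduct formation was monitored.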

[8] = molecular target: Cytochrome P450 2B6 (Homo sapiens, UniProt P20813); test: Inhibition of CYP2B6 in human liver microsomes up to 100 uM; format: ADME, Microsome; procedure, shortened: as §2
Sequence of Cytochrome P450 2B6 (P20813 whole entry): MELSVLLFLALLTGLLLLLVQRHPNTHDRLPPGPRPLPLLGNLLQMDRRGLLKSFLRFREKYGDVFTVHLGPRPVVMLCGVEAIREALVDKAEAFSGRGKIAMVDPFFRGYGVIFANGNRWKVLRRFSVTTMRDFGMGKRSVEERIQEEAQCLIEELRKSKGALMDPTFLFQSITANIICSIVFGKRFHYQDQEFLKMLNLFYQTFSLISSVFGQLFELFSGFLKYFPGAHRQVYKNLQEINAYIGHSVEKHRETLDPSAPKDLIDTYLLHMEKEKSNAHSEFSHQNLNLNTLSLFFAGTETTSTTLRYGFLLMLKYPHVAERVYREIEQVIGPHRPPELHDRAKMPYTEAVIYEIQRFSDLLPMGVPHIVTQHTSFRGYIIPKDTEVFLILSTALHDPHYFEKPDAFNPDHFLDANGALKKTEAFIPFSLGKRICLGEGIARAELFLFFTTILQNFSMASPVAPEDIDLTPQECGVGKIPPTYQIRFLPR

[9] = molecular target: Cytochrome P450 2C19 (Homo sapiens, UniProt P33261); test: Inhibition of CYP2C19 in human liver microsomes up to 100 uM; format: ADME, Microsome; procedure, shortened: as §2
[10] = tested on: Brain; test: AUC (0 to infinity) in rat brain at 10 mg/kg, po; format: ADME, organism-based; set-up: dose 10 mg/kg, route oral, time infinity; details: in vivo
Procedure, shortened: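 Rats were dosed orally at 10 mg/kg. AUC0→∞ was determined in both brain and plasma, and the brain/plasma ratio was calculated from the two AUCs.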

[11] = molecular target: Albumin (Homo sapiens, UniProt P02768); test: Binding affinity to human serum albumin; format: ADME; details: isolated protein
Sequence of Albumin (P02768 whole entry): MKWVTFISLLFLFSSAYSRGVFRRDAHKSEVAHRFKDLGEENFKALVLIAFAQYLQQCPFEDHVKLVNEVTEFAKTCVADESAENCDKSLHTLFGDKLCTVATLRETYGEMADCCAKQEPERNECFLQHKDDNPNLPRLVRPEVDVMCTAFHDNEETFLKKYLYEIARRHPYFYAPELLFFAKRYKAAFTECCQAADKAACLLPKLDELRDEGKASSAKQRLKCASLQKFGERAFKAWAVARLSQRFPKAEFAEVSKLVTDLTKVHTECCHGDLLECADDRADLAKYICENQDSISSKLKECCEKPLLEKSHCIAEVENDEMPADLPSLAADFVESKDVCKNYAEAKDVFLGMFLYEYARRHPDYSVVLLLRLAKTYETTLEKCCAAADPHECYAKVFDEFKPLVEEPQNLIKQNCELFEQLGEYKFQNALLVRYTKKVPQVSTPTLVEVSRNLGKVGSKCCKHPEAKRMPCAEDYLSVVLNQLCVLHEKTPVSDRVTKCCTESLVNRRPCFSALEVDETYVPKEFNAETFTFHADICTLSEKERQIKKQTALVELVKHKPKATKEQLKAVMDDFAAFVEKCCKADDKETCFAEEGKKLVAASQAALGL
Procedure, shortened: (§5)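 Binding to human serum albumin and to α1-acid glycoprotein was assessed by Biacore analysis.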

[12] = molecular target: Cytochrome P450 2A6 (Homo sapiens, UniProt P11509); test: Inhibition of CYP2A6 in human liver microsomes up to 100 uM; format: ADME, Microsome; procedure, shortened: as §2
Sequence of Cytochrome P450 2A6 (P11509 whole entry): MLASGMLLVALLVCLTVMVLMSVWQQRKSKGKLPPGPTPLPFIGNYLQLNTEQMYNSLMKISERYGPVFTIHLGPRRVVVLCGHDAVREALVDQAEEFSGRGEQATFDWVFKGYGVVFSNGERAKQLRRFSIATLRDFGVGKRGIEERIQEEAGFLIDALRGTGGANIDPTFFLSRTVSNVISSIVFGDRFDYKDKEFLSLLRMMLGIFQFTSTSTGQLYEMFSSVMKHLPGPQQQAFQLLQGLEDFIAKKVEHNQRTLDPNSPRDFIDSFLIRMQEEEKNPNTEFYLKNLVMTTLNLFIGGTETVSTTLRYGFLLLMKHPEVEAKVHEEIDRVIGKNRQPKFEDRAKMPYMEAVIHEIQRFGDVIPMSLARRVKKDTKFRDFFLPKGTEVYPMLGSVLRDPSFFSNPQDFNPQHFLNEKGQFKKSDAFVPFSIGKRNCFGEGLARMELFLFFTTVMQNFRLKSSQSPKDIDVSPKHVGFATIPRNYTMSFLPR

[13] = Apparent permeability from basolateral to apical side of human Caco2 cells; format: ADME, cell-based; details: Caco-2
Procedure, shortened: (§6)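 Permeability was measured across Caco-2 epithelial monolayers in both the apical→basolateral and basolateral→apical directions. Apparent permeability is reported in 10−6 cm/s, and a directional ratio (B→A over A→B) was derived.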

[14] = Half life in Sprague-Dawley rat liver microsomes at 1 uM after 30 mins in presence of NADPH and UDPGA; format: ADME, Microsome; procedure, shortened: as §1
[15] = molecular target: Cytochrome P450 2D6 (Homo sapiens, UniProt P10635); test: Inhibition of CYP2D6 in human liver microsomes up to 100 uM; format: ADME, Microsome; procedure, shortened: as §2
Sequence of Cytochrome P450 2D6 (P10635 whole entry): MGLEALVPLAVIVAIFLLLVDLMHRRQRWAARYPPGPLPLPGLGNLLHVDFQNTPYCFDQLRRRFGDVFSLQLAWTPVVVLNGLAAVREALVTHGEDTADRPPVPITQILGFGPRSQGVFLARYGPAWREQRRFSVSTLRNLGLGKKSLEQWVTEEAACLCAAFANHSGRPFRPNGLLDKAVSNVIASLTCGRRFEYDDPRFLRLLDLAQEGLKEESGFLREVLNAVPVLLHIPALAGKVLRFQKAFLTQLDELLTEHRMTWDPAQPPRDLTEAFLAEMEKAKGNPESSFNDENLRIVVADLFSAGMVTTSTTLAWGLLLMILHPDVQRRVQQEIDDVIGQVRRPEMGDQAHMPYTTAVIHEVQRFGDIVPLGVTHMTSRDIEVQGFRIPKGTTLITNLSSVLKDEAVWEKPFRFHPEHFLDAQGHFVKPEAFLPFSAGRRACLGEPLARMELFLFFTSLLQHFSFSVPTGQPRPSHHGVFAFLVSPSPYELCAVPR

[16] = molecular target: Sodium-dependent dopamine transporter (Homo sapiens, UniProt Q01959); test: Binding affinity to DAT
[17] = molecular target: Cytochrome P450 2C9 (Homo sapiens, UniProt P11712); test: Inhibition of CYP2C9 in human liver microsomes up to 100 uM; format: ADME, Microsome; procedure, shortened: as §2
[18] = molecular target: T1, Cytochrome P450 3A4; test: Inhibition of CYP3A4-mediated midazolam-1'-hydroxylation activity in human liver microsomes at 100 uM; format: ADME, Microsome; procedure, shortened: as §2
[19] = tested on: Liver microsomes; test: Metabolic stability in Sprague-Dawley rat liver microsomes assessed as GSH adduct formation at 1 uM after 30 mins in presence of NADPH and UDPGA; format: ADME, Microsome; details: 0.5 h; procedure, shortened: as §4
[20] = tested on: Liver microsomes; test: Metabolic stability in human liver microsomes assessed as GSH adduct formation at 1 uM after 30 mins in presence of NADPH and UDPGA; format: ADME, Microsome; details: 0.5 h; procedure, shortened: as §4
[21] = molecular target: Sodium-dependent serotonin transporter (Homo sapiens, UniProt P31645); test: Binding affinity to 5-HT transporter
[22] = tested on: Plasma; test: AUC (0 to infinity) in rat plasma at 10 mg/kg, po; format: ADME, organism-based; set-up: time infinity, dose 10 mg/kg, route oral; details: in vivo
[23] = Metabolic stability in cynomolgus monkey liver microsomes assessed as GSH adduct formation at 1 uM after 30 mins in presence of NADPH and UDPGA; format: ADME, Macaca fascicularis, Microsome; details: 0.5 h; procedure, shortened: as §4
[24] = molecular target: T2, Histamine H3 receptor (Homo sapiens, UniProt Q9Y5N1); test: Inverse agonist activity at human H3 receptor expressed in HEK293T cells assessed as inhibition of {35S]GTPgamma binding; format: cell-based, HEK-293T
T2 sequence (Q9Y5N1 whole entry): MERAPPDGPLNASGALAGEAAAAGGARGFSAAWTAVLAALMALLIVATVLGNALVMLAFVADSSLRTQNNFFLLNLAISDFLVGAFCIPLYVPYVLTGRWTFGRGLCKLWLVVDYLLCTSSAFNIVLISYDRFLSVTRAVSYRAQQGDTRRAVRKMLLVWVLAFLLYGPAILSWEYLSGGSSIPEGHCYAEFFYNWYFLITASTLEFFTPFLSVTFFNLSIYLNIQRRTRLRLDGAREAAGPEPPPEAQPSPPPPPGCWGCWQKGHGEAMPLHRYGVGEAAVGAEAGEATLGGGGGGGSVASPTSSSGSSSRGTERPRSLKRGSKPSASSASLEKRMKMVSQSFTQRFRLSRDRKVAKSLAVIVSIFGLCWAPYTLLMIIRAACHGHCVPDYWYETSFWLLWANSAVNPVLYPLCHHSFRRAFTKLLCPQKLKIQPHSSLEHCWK
Procedure, shortened: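 Basal [35S]GTPγS binding was measured in membranes from HEK cells expressing human H3 receptor, across a range of concentrations. EC50 and maximal inhibition relative to basal binding were derived.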

[25] = molecular target: T1, Cytochrome P450 3A4; test: Inhibition of CYP3A4-mediated testosterone-6beta-hydroxylation activity in human liver microsomes at 100 uM; format: ADME, Microsome; procedure, shortened: as §2
[26] = molecular target: T2, Histamine H3 receptor; test: Displacement of [3H]-(R)-alpha-methylhistamine from human H3 receptor expressed in HEK293T cells after 120 mins by scintillation counting; format: cell-based, HEK-293T
[27] = molecular target: Histamine H1 receptor (Homo sapiens, UniProt P35367); test: Binding affinity to H1 receptor
[28] = Half life in human liver microsomes at 1 uM after 30 mins in presence of NADPH and UDPGA; format: ADME, Microsome; procedure, shortened: as §1
[29] = molecular target: 5-hydroxytryptamine receptor 2B (Homo sapiens, UniProt P41595); test: Binding affinity to 5-HT2B receptor
[30] = molecular target: Cytochrome P450 1A2 (Homo sapiens, UniProt P05177); test: Inhibition of CYP1A2 in human liver microsomes up to 100 uM; format: ADME, Microsome; procedure, shortened: as §2
Sequence of Cytochrome P450 1A2 (P05177 whole entry): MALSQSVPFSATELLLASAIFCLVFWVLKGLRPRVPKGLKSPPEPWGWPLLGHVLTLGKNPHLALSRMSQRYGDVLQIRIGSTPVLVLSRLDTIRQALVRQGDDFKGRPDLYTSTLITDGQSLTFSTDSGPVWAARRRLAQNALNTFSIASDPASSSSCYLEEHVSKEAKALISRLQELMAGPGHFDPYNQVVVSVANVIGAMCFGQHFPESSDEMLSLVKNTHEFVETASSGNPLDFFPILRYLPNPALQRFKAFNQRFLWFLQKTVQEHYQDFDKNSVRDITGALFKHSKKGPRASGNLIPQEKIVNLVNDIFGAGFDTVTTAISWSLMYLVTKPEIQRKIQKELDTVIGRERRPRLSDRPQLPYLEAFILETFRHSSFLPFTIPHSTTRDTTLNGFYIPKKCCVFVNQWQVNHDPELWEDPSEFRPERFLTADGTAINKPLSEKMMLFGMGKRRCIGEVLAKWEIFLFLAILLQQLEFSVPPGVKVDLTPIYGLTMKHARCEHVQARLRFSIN

[31] = Fraction unbound in human plasma; format: ADME, cell-free; procedure, shortened: as §3
[32] = Apparent permeability from apical to basolateral side of human Caco2 cells; format: ADME, cell-based; details: Caco-2; procedure, shortened: as §6
[33] = molecular target: 5-hydroxytryptamine receptor 6 (Homo sapiens, UniProt P50406); test: Binding affinity to 5-HT6 receptor
Sequence of 5-hydroxytryptamine receptor 6 (P50406 whole entry): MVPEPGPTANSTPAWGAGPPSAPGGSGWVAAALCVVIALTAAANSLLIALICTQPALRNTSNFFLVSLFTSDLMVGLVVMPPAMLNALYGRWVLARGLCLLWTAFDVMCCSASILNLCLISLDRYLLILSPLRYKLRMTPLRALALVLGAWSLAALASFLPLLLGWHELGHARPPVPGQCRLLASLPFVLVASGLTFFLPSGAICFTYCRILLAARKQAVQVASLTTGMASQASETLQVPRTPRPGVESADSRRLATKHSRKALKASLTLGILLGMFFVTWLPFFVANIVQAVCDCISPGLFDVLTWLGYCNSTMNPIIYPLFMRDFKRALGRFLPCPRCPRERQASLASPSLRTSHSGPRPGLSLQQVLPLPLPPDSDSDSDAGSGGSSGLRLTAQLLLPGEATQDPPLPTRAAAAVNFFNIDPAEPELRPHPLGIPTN

[34] = molecular target: T3, Alpha-2A adrenergic receptor (Homo sapiens, UniProt P08913); test: Binding affinity to alpha-2A receptor
T3 sequence (P08913 whole entry): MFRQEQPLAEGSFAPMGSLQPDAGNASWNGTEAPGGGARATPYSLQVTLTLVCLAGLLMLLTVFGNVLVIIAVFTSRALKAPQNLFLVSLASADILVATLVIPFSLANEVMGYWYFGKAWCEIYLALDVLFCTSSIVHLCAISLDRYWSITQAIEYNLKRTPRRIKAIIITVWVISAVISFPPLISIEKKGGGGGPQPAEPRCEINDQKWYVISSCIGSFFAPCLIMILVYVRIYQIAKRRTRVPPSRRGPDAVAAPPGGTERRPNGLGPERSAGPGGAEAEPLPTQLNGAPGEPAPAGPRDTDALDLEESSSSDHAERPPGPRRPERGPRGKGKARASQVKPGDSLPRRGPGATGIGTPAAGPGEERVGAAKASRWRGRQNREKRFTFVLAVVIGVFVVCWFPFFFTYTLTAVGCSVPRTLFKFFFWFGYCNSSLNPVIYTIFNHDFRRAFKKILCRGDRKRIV

[35] = molecular target: T4, 5-hydroxytryptamine receptor 1A (Homo sapiens, UniProt P08908); test: Binding affinity to 5-HT1A receptor
T4 sequence (P08908 whole entry): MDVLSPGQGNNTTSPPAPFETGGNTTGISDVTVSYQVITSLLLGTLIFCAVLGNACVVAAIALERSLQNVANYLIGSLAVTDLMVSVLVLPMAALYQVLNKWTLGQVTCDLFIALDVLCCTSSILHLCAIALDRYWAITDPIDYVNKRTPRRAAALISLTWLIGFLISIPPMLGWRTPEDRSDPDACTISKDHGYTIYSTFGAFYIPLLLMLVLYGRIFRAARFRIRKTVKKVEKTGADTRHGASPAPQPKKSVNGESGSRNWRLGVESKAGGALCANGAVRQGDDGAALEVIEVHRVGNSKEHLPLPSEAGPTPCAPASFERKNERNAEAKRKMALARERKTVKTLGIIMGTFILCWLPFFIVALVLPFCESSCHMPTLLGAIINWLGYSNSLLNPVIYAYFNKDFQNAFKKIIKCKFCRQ

[36] = molecular target: D(2) dopamine receptor (Homo sapiens, UniProt P14416); test: Binding affinity to D2 receptor
Sequence of D(2) dopamine receptor (P14416 whole entry): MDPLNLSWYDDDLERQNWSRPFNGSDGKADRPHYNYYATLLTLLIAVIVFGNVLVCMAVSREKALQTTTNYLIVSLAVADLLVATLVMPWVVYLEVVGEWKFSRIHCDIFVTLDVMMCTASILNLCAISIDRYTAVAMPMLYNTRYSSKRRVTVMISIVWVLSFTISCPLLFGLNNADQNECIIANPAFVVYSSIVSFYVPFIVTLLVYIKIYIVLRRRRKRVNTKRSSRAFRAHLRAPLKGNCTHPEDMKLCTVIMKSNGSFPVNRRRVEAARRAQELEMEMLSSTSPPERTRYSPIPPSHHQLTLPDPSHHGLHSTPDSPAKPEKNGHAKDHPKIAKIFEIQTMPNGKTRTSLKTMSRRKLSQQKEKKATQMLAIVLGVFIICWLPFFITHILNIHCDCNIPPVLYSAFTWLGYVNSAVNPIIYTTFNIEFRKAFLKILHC

[37] = Binding affinity to human alpha1-acid glycoprotein; format: ADME; procedure, shortened: as §5
[38] = Half life in beagle dog liver microsomes at 1 uM after 30 mins in presence of NADPH and UDPGA; format: ADME, Canis lupus familiaris, Microsome; procedure, shortened: as §1

SMILES: CN(C)C(=O)c1ccc(-c2ccc3c(c2)CCN(CCN2CCCC2)C3=O)cc1
- half-life at 1 µM [1]: > 60 min
- inhibition (INH) [2]: Not Active
- Ki [3]: > 55 µM
- Kp [4]: 0.27
- inhibition (INH) [5]: Not Active
- fraction unbound [6]: 0.5
- Stability [7]: Stable
- inhibition (INH) [8]: Not Active
- inhibition (INH) [9]: Not Active
- AUC [10]: 642 ng·h/g
- Activity [11]: Toxic
- inhibition (INH) [12]: Not Active
- Papp B→A [13]: 31.1 ×10⁻⁶ cm/s
- half-life at 1 µM [14]: 26 min
- inhibition (INH) [15]: Not Active
- Ki [16]: > 10 µM
- inhibition (INH) [17]: Not Active
- inhibition (INH) [18]: Not Active
- Stability [19]: Stable
- Stability [20]: Stable
- Ki [21]: > 3 µM
- AUC [22]: 2369 ng·h/g
- Stability [23]: Stable
- EC50 [24]: 0.0107 µM
- inhibition (INH) [25]: Not Active
- Ki [26]: 0.0009 µM
- Ki [27]: > 10 µM
- half-life at 1 µM [28]: 69 min
- Ki [29]: > 10 µM
- inhibition (INH) [30]: Not Active
- fraction unbound [31]: 0.59
- Papp A→B [32]: 12.1 ×10⁻⁶ cm/s
- Ki [33]: > 10 µM
- Ki [34]: > 3 µM
- Ki [35]: 8.67 µM
- Ki [36]: > 10 µM
- Activity [37]: Toxic
- half-life at 1 µM [38]: 47 min
